In the library only some 0.48% were active in any assay of this set; here they are far more common.
proCasp7 act: counter-screen: procaspase-7 (human) activation; P55210; recombinant procaspase-7, Ac-DEVD-pNA absorbance 405 nm; D23A/D198A/D206A triple mutant, cannot self-cleave; scale: DMSO 0, 5 µM enzyme 100; activation, % at 8.5 µM; 330,000 compounds, 0.093% hits;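 active = percent activation above the screen-wide mean plus 3 SD, cut at about 25% in these data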
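Detection: p-Nitroaniline absorbance at 405 nm, read at 0 and 120 min; system: Uncleavable procaspase-7 mutant enzyme; evaluation: % activation from two-timepoint absorbance difference, scaled to controls; times: 1 h enzyme–compound preincubation and 2 h substrate reaction, both 25 °C; buffer or medium: Zinc-free HEPES pH 7.4 with 300 mM NaCl, 0.01% Triton X-100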
Rce1 inh: inhibitors of yeast Ras-converting enzyme | AID 2563 | 290,000 compounds, 0.27% hits | Q03530 | calls only | yeast membranes, quenched prenylated peptide cleavage fluorescence;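 active = fall in fluorescence gain of 50% or more versus controls, with final raw signal at or below 3038400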;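 also: plate controls were neutral control wells for no effect and wells lacking membranes for full effect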
Target sequence (Q03530 whole entry, looked up): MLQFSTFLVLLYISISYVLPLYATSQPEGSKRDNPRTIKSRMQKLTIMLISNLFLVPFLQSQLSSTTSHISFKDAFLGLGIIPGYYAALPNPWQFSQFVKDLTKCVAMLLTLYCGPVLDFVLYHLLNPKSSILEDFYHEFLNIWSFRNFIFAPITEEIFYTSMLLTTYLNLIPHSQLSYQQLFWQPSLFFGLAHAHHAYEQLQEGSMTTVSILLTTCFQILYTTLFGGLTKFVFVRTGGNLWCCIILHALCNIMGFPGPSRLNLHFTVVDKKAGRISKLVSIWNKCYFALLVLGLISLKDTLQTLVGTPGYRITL
PolyA inh: blocks polyadenylation in yeast reporter cells. activity score, % at 12 µM. S. cerevisiae SKY197-pL101 polyadenylation reporter, beta-gal luminescence; efflux-impaired pdr1/pdr3 knockout yeast; score 100 = 6 SD above DMSO. 300,000 compounds, 0.02% hits. AID 1875;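 active = lowest replicate activity score at least 50, where 100 means six control SD above control mean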;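 also: yeast exposed to compound for 9 h at 30 °C; higher score means more reporter readthrough which indicates perturbed polyadenylation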
Bfl-1 A1 inh: inhibitors of the anti-apoptotic protein A1, read as caspase activation. MEF A1-2A-BIM cells, Caspase-Glo 3/7 luminescence, 3 h; percent of clofoctol response, vehicle zero. caspase activation, % (concentration not given with the values). 330,000 compounds, 0.066% hits. AID 2462;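 active = over half of replicate activation scores above 10%, or exactly half above 10 with the replicate mean above 10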
proCasp3 act: procaspase-3 (human) activation; 330,000 compounds, 0.11% hits; P42574; recombinant procaspase-3 D3A, Ac-DEVD-pNA absorbance 405 nm; activation, % at 8.5 µM;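 active = activation above the mean of all tested compounds plus 3 SD, cut at about 21% in these data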;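 also: 0% = DMSO alone and 100% = DMSO wells spiked with extra 5 µM PC-3 D3A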
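Evaluation: percent activation relative to control range; Material: Procaspase-3 D3A mutant, all three cleavage aspartates alanine; Compound: single dose, 8.5 µM nominal compound, 0.8% DMSO; Replication: one well per compound; Signal: absorbance at 405 nm, 0 and 120 min; Schedule: 1 h preincubation plus 2 h reaction at 25 °C.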
Active calls of the source: *; i = inactive; / = not tested or not shown; + = active, no number.

SMILES	proCasp7 act	Rce1 inh	PolyA inh	Bfl-1 A1 inh	proCasp3 act
COc1cc2c(C#N)c(N3CCCCC3)nc(N)c2c(N)n1	0.9	+	7.7	0.1	4.7
CC1=CC2=NC(=O)CC(C)(C(=O)N(CC(=O)NC3CCCC3)Cc3ccccc3)N2C=C1 (centres undefined)	6.5	+	-2.2	0.3	2.2
CN1CCCN(C(=O)c2ccc(Br)s2)CC1	-1.8	i	5.3	-0.6	-5.8
CC(C)(C)NC(=O)C(=O)NCCC1=CCCCC1	3.5	i	5.0	0.5	6.5
c1ccc(CCNc2ccnc3cc4ccccc4cc23)cc1	/	+	14.0	/	/
COCc1c(Br)c(C)[nH]c(=O)c1C#N	6.4	+	11.8	0.0	11.0
COc1ccc2c(-c3cc4ccc(OCc5ccc(F)cc5)cc4oc3=O)cc(=O)oc2c1	4.7	i	-8.2	9.6*	-2.2
Cc1nc(SCc2nc3c([N+](=O)[O-])cccc3[nH]2)c2oc3ccccc3c2n1	8.7	/	/	17.4*	2.2
O=S(=O)(Nc1cccc2ccccc12)N1CCCC1	11.9	+	-7.4	-0.7	-2.1
CCOC(=O)C(C(=O)OCC)c1cc(Br)c2noc3c2c1C(=O)c1ccccc1-3	-1.3	i	19.2	10.5*	-9.4
CC(C)C(=O)Nc1ccc(C(=O)NNC(=S)NC(=O)c2ccco2)cc1	-18.5	i	8.2	-0.5	-0.8
COc1ccc(CNC(=O)c2ccccc2NS(C)(=O)=O)cc1	-11.8	+	11.1	0.3	0.9
CN(C)c1cc(O)c(C(=S)Nc2ccccc2)c(N(C)C)c1	-25.4	+	8.2	1.1	-26.2
CCOC(=O)C1=C(C)OC(N)=C(C#N)C1c1cc2c(cc1[N+](=O)[O-])OCO2 (centres undefined)	-34.5	+	-1.2	0.4	-22.4
O=C(NCCCn1ccnc1)c1cc(-c2cccc(O)c2)on1	-6.5	i	5.0	-0.3	-6.6
CCC(COC)NC(=O)CCc1nnc(Cc2cccc(C(F)(F)F)c2)o1 (centres undefined)	-4.3	+	12.6	-0.6	6.6
Cc1ccc(S(=O)(=O)N(CC(=O)N2CCCCCC2)c2ccccc2)cc1	0.5	i	-5.7	-0.4	1.8
CC(C)Sc1nc2ccccc2n1CC(N)=O	0.8	i	3.7	1.0	8.0
CC(CCc1ccccc1)NCc1ccncc1 (centres undefined)	-12.6	i	19.9	-0.5	0.7
Cc1ccc(S(=O)(=O)N2[C@@H](c3ccc(C(C)(C)C)cc3)C(C(=O)O)=CC[C@H]2c2ccc(C(C)C)cc2)cc1	3.6	/	/	1.5	-3.3
CCCCN(C)CCNC(=O)c1cc2c(-c3ccccc3F)nn(C)c2s1	9.2	i	-12.5	0.7	11.4
O=C(O)/C=C/c1ccc(O)cc1	-0.2	+	1.1	-0.9	-1.3
COc1ccc(S(=O)(=O)NCC(=O)N(CC2CCCO2)C(C(=O)NC2CCCC2)C(C)C)cc1 (centres undefined)	5.8	i	-20.0	2.4	-4.0
O=[N+]([O-])c1cccc(C2CC(c3ccccc3)=NN2c2ccccc2)c1 (centres undefined)	-5.3	i	9.8	-0.2	6.1
O=C(Nc1ccc(N2CCN(C(=O)c3ccco3)CC2)c(Cl)c1)c1cc2ccccc2o1	10.8	i	-7.3	0.1	1.2
SMILES	proCasp7 act	Rce1 inh	PolyA inh	Bfl-1 A1 inh	proCasp3 act
CCOC(=O)C1=CN(Cc2ccco2)S(=O)(=O)N(C)C1c1ccc(F)c(Cl)c1 (centres undefined)	-10.9	/	/	/	-2.5
O=C1NC(Cc2c[nH]c3ccccc23)C(=O)N1Cc1ccccc1 (centres undefined)	9.5	i	3.1	0.3	1.6
CCc1nnc(NC(=O)CCc2ccccc2OC)s1	4.2	i	6.4	0.7	4.9
COc1cccc(C2=Nn3c(nnc3-c3ccccc3O)SC2)c1	-7.0	i	-26.5	-0.8	-1.0
COc1ccc(-c2c[n+]3c4n2CCCCC4=C(c2ccc(Br)cc2)C3)cc1	-12.2	+	-5.2	2.2	3.6
CN1CCN(CCCNC(=O)c2cc3c(=O)n(C)c4ccccc4c3s2)CC1	4.1	+	13.9	-0.9	8.0
Cc1ccc(CNC(=O)c2cc(-c3ccccc3)nn2CC2CC(c3cccc([N+](=O)[O-])c3)=NO2)cc1 (centres undefined)	-16.2	+	-15.4	2.3	7.7
O=C1C(Cc2c[nH]c3ccccc23)NC(=S)N1Cc1ccccc1 (centres undefined)	-5.8	+	-12.3	0.2	5.8

High-throughput results from PubChem BioAssay.
